Measurements taken from paper PMC8361970 (Pediatric Diabetes, 2021).

Assays:
Assay type in all cases: in vivo, human
[1] = tested on: children and adolescents (6–17 years) with type 1 diabetes; assay: Phase 3 trial: adverse events; conditions: for Duration of nausea AEs / Duration of vomiting AEs: majority of events; for Onset of nausea AEs after dosing: most AEs of nausea
[2] = tested on: children and adolescents (6–17 years) with type 1 diabetes, insulin-induced hypoglycemia; conditions: for Mean PG increase from baseline after 30 min: 30 min after single SC dose, full analysis set; for IV glucose rescue required (participants): within 45 min of single SC dose
In short: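 After an overnight fast, IV insulin glulisine was infused until PG fell below 80 mg/dL. Five min later, if PG was 54–80 mg/dL, a single SC injection was given. Central-lab PG was taken pre-dose and at 4–45 min (60 min if ≥21 kg). Change from baseline was analysed by ANCOVA (treatment, age group, injection site; baseline PG covariate), with PG at rescue carried forward.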

[3] = tested on: children and adolescents (6–17 years) with type 1 diabetes; assay: Phase 3 trial: anti-drug antibodies; conditions: the one positive participant

dasiglucagon
Duration of nausea AEs [1]: less than 2 h | Duration of vomiting AEs [1]: less than 5 min | Onset of nausea AEs after dosing [1]: 1.5 to 3 h | Mean PG increase from baseline after 30 min [2]: 98.2 mg/dL | IV glucose rescue required (participants) [2]: none | Anti-drug antibody titer [3]: low titer | Cross-reaction of anti-drug antibodies with glucagon [3]: did not cross‐react with glucagon | Neutralizing activity of anti-drug antibodies [3]: No neutralizing activity was detected

glucagon [reference compound]
Duration of nausea AEs [1]: less than 2 h | Duration of vomiting AEs [1]: less than 5 min | Onset of nausea AEs after dosing [1]: 1.5 to 3 h | Mean PG increase from baseline after 30 min [2]: 8440 mg/dL | IV glucose rescue required (participants) [2]: none
